Converted amounts (≈) assume the structure as drawn. The source made the active and inactive calls. The calls are words filed in the database; no cut-off is given here.
How the values were obtained:
B16-F1 = assay: Cytotoxicity against mouse B16-F1 cells assessed as reduction in cell survival at 0.1 to 10 uM after 18 hrs by MTT assay; assay type: functional, cell-based
Summary of the method: (§1)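 Seeded at 2,500 cells/well in medium with 10% serum. After adhesion, exposed to 0.1, 1 and 10 μM in medium with 5% serum for 18 h. Medium then replaced with fresh medium containing 1.2 mM MTT for 4 h; formazan dissolved in DMSO, absorbance at 540 nm. Results given as % of basal response.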

Tubulin (Homo sapiens) [1] = target: T1, Tubulin (Homo sapiens) (UniProt P68371+Q9H4B7+P0DPH7+P68366+Q13509+Q71U36+P04350+Q3ZCM7+P07437+P68363+Q9BQE3+Q6PEY2+Q13885+Q9BVA1+Q9BUF5); assay: Inhibition of tubulin (unknown origin) polymerization at 27.5 uM measured over 70 mins by turbidity method; assay type: protein-complex assay
Summary of the method: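 Tubulin at 25 µM in GAB buffer (10 mM sodium phosphate, 30% glycerol, 1 mM EGTA, 6 mM MgCl2, 1 mM GTP, pH 6.7) with 27.5 µM compound or DMSO vehicle. Turbidity is read at 355 nm for 70 min at 37 °C. Data are normalized to the initial stable absorbance plateau to correct for compound absorbance.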

[2] = Solubility of compound in pH 3 aqueous solution after 12 hrs by HPLC analysis; assay type: physicochemical
[3] = Solubility of compound in pH 7.4 aqueous solution after 12 hrs by HPLC analysis; assay type: physicochemical
Summary of the method: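 Water solubility at pH 7.4 measured by HPLC analysis.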

[4] = Ratio of IC50 for human A2780AD cells to IC50 for human A2780 cells; assay type: functional
Summary of the method: (§2)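 Relative resistance: IC50 in the P-gp overexpressing resistant line divided by IC50 in the parental line. Both IC50s came from the 48 h MTT assay (serial dilutions, absorbance at 595/690 nm, log-dose response curves, three independent assays).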

HCC827 [5] = assay: Induction of apoptosis in human HCC827 cells assessed as increase in caspase-3 expression at 10 uM after 18 hrs by Western blot analysis; assay type: functional, cell-based
Summary of the method: (§3)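 PC9 and HCC827 maintained in DMEM with 10% FBS, then exposed to 10 μM compound for 18 h in 5% serum. Caspase 3 activation and cell cycle proteins examined by western blot.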

HL-60 [6] = assay: Induction of autophagy in serum starved human HL60 cells assessed as increase in LC3B-2 levels at 10 uM after 105 mins by immunoblot analysis; assay type: functional, cell-based
Summary of the method: (§4)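 HL-60 in serum-supplemented RPMI 1640, or starved in Earle's Balanced Salts for 15 min beforehand, then treated with 10 μM compound with or without 40 μM chloroquine for 1 h 45 min or 16 h. LC3B-II measured by immunoblot, densitometry normalized to actin, three independent experiments, Student's T-test.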

SCC-4 [7] = assay: Cytotoxicity against human SCC4 cells after 48 hrs by MTT assay; assay type: functional, cell-based; settings: SCC-4, 48 h
Summary of the method: (§5)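 Cells (NCI-H929 in RPMI-1640 GlutaMAX; SCC4 in DMEM GlutaMAX; 10% FBS, 37 °C, 5% CO2) treated with increasing concentrations for 48 h. IC50 is the mean of three independent experiments.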

NIH3T3 [8] = assay: Cytotoxicity against mouse NIH/3T3 cells harboring MDR G185 after 48 hrs by MTT assay; assay type: functional, cell-based; settings: NIH3T3, 48 h
Summary of the method: (§6)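 Cells seeded at 12,000 to 17,000 per well depending on line, incubated overnight, then given serial dilutions of ligand for 48 h. MTT at 2.5 mg/mL added for 4 h at 37 °C, formazan solubilized overnight (10% SDS, 45% dimethylformamide, pH 5.5), absorbance read at 595/690 nm. IC50 from log-dose response curves; mean ± SE of three independent assays.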

NCI-H929 [9] = assay: Induction of apoptosis in human NCI-H929 cells at 500 nM after 48 hrs by Annexin V/propidium iodide staining-based flow cytometric analysis relative to control; assay type: functional
Summary of the method: (§7)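 Seeding density: NCI-H929 and Ca9.22 at 30×10^4 cells/mL, SCC4 at 15×10^4 cells/mL. Cells exposed 48 h to compound (500 nM; 50 μM in SCC4 for one compound) or vehicle (1% EtOH v/v). Annexin V/PI staining, flow cytometry, 10,000 cells gated on vehicle-treated cells. Three independent experiments, mean ± S.E.M, T-test.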

HCC827 [10] = assay: Cytotoxicity against human HCC827 cells assessed as reduction in cell survival at 0.1 to 10 uM after 50 to 60 hrs by MTT assay; assay type: functional, cell-based
Ca9-22 [11] = assay: Cytotoxicity against human Ca9-22 cells after 24 hrs by MTT assay; assay type: functional, cell-based; settings: Ca9-22, 24 h
[12] = Cytotoxicity against human A2780AD cells after 48 hrs by MTT assay; assay type: functional, cell-based; summary of the method: as §6
Tubulin (Homo sapiens) [13] = target: T1, Tubulin (Homo sapiens); assay: Binding affinity to tubulin (unknown origin) by analytical ultracentrifugation
NCI-H929 [14] = assay: Cytotoxicity against human NCI-H929 cells after 48 hrs by MTT assay; assay type: functional, cell-based; settings: NCI-H929, 48 h; summary of the method: as §5
PC-9 [15] = assay: Induction of apoptosis in human PC9 cells assessed as reduction in cyclin D1 expression at 10 uM after 18 hrs by Western blot analysis; assay type: functional, cell-based; summary of the method: as §3
B16-F10 = assay: Cytotoxicity against mouse B16F10 cells assessed as reduction in cell survival at 0.1 to 10 uM after 18 hrs by MTT assay; assay type: functional, cell-based; summary of the method: as §1
HCC827 [16] = assay: Cytotoxicity against human HCC827 cells assessed as reduction in cell survival at 0.1 to 10 uM after 18 hrs by MTT assay; assay type: functional, cell-based; summary of the method: as §1
PC-9 [17] = assay: Induction of apoptosis in human PC9 cells assessed as increase in caspase-3 expression at 10 uM after 18 hrs by Western blot analysis; assay type: functional, cell-based; summary of the method: as §3
[18] = Ratio of IC50 for mouse NIH/3T3 cells harboring MDR G185 to IC50 for mouse NIH/3T3 cells; summary of the method: as §2
NB-4 [19] = assay: Cell cycle arrest in human NB4 cells assessed as accumulation of cells at G1 phase after 24 hrs by propidium iodide staining-based flow cytometric analysis; assay type: functional
Summary of the method: (§8)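 NB4 cultured at 37 °C, 5% CO2 in RPMI-1640 with 10% heat-inactivated FBS. Treated at 50 and 100 nM, 1 and 10 μM for 24 h. Cells fixed/permeabilized in 70% ethanol overnight at 4 °C, then given RNase and 20 μg/ml PI for 30 min. Doublets excluded, 20,000 events per sample; cell-cycle phase distribution analysed.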

PC-9 [20] = assay: Cytotoxicity against human PC9 cells assessed as reduction in cell survival at 0.1 to 10 uM after 18 hrs by MTT assay; assay type: functional, cell-based; summary of the method: as §1
HL-60 [21] = assay: Cell cycle arrest in human HL60 cells assessed as accumulation of cells at G2/M phase at 10 uM after 24 hrs by propidium iodide staining-based flow cytometric analysis; assay type: functional
Summary of the method: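 HL-60 exposed to 10 μM for 24 h, vehicle 0.1% DMSO. Cells plated at 2×10^5 cells/mL, stained in PBS with 0.1% sodium citrate, 0.1% NP40 and propidium iodide for 30 min at room temperature in the dark. DNA content by flow cytometry; G2/M fraction reported.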

SCC-4 [22] = assay: Induction of apoptosis in human SCC4 cells at 500 nM after 48 hrs by Annexin V/propidium iodide staining-based flow cytometric analysis relative to control; assay type: functional; summary of the method: as §7
HL-60 [23] = assay: Induction of autophagy in human HL60 cells assessed as increase in LC3B-2 levels at 10 uM after 105 mins in presence of lysosomal inhibitor chloroquine by immunoblot analysis; assay type: functional, cell-based; summary of the method: as §4
[24] = Apparent solubility of compound in sodium phosphate buffer at 15 uM after 20 mins; assay type: physicochemical
PC-9 [25] = assay: Induction of apoptosis in human PC9 cells assessed as increase in p21 expression at 10 uM after 18 hrs by Western blot analysis; assay type: functional, cell-based; summary of the method: as §3
NIH3T3 [26] = assay: Cytotoxicity against mouse NIH/3T3 cells after 48 hrs by MTT assay; assay type: cell-based; settings: NIH3T3, 48 h; summary of the method: as §6
A549 = assay: Cytotoxicity against human A549 cells assessed as reduction in cell survival at 0.1 to 10 uM after 18 hrs by MTT assay; assay type: functional, cell-based; summary of the method: as §1
HCC827 [27] = assay: Induction of apoptosis in human HCC827 cells assessed as reduction in cyclin D1 expression at 10 uM after 18 hrs by Western blot analysis; assay type: functional, cell-based; summary of the method: as §3
HCC827 [28] = assay: Induction of apoptosis in human HCC827 cells assessed as increase in p21 expression at 10 uM after 18 hrs by Western blot analysis; assay type: functional, cell-based; summary of the method: as §3
Ca9-22 [29] = assay: Cytotoxicity against human Ca9-22 cells after 48 hrs by MTT assay; assay type: functional, cell-based; settings: Ca9-22, 48 h
A2780 = assay: Cytotoxicity against human A2780 cells after 48 hrs by MTT assay; assay type: functional, cell-based; settings: A2780, 48 h; summary of the method: as §6
Ca9-22 [30] = assay: Cytotoxicity against human Ca9-22 cells after 72 hrs by MTT assay; assay type: functional, cell-based; settings: Ca9-22, 72 h
NB-4 [31] = assay: Cell cycle arrest in human NB4 cells at 50 to 10000 nM after 24 hrs by propidium iodide staining-based flow cytometric analysis; assay type: functional; summary of the method: as §8
HL-60 [32] = assay: Induction of autophagy in human HL60 cells assessed as […] in LC3B-2 levels at 10 uM after 16 hrs in presence of lysosomal inhibitor chloroquine by immunoblot analysis; assay type: functional, cell-based; summary of the method: as §4
NB-4 [33] = assay: Induction of differentiation in human NB4 cells at 500 nM after 24 hrs in presence of ATRA by CD11c staining-based flow cytometric analysis; assay type: functional, cell-based
Summary of the method: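 NB4 exposed to 0.5 μM compound together with 1 μM ATRA for 24 h. Cells stained with PE-conjugated CD11c (mouse IgG1-PE control) for 1 h at 4 °C in the dark, washed, resuspended in PBS with propidium iodide (0.25 μg/mL), then analysed by flow cytometry. Biological triplicates, mean ± S.E.M.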

NB-4 [34] = assay: Cell cycle arrest in human NB4 cells assessed as accumulation of cells at G2/M phase at 50 to 10000 nM after 24 hrs by propidium iodide staining-based flow cytometric analysis; assay type: functional; summary of the method: as §8
HL-60 [35] = assay: Induction of autophagy in serum starved human HL60 cells assessed as increase in LC3B-2 levels at 10 uM after 105 mins in presence of lysosomal inhibitor chloroquine by immunoblot analysis; assay type: functional, cell-based; summary of the method: as §4
Tubulin (Homo sapiens) [36] = target: T1, Tubulin (Homo sapiens); assay: Displacement of podophyllotoxin from tubulin (unknown origin) by ultracentrifugation method; assay type: protein-complex assay

CC(=O)OC1=C(c2cccc3ccccc23)Oc2cc3ccccc3cc2-n2cccc21
Activity (B16-F1): Active
inhibition (Tubulin (Homo sapiens) [1]): Active
solubility at 12 h [2]: 29.4 µM (≈ 12.3 µg/mL)
solubility at 12 h [3]: 26 µM (≈ 10.9 µg/mL)
Ratio IC50 [4]: 0.96
Activity (HCC827 [5]): Active
Activity (HL-60 [6]): Active
IC50 (SCC-4 [7]): 160 nM
IC50 (NIH3T3 [8]): 306 nM
Activity (NCI-H929 [9]): >40%
Activity (HCC827 [10]): inactive
IC50 (Ca9-22 [11]): 210 nM
IC50 [12]: 240 nM
Kb (Tubulin (Homo sapiens) [13]): 4.4 ×10⁷ /M
IC50 (NCI-H929 [14]): 376 nM
Activity (PC-9 [15]): Active
Activity (B16-F10): Active
Activity (HCC827 [16]): Active
Activity (PC-9 [17]): Active
Ratio IC50 [18]: 2.42
Activity (NB-4 [19]): Dose-dependent effect
Activity (PC-9 [20]): Active
Activity (HL-60 [21]): Active
Activity (SCC-4 [22]): >40%
Activity (HL-60 [23]): Active
solubility at 20 min, 15 µM [24]: 0.62 µM (≈ 0.259 µg/mL)
Activity (PC-9 [25]): Active
IC50 (NIH3T3 [26]): 126 nM
Activity (A549): Active
Activity (HCC827 [27]): Active
Activity (HCC827 [28]): Active
IC50 (Ca9-22 [29]): 170 nM
IC50 (A2780): 249 nM
IC50 (Ca9-22 [30]): 83 nM

CC(=O)OC1=C(c2ccc3c(c2)OCO3)Oc2cc3ccccc3cc2-n2cccc21
inhibition (Tubulin (Homo sapiens) [1]): Active
Activity (NB-4 [31]): inactive
Ratio IC50 [4]: 3.46
Activity (HL-60 [6]): Active
IC50 (NIH3T3 [8]): 2040 nM
Activity (HL-60 [32]): Active
IC50 [12]: 7100 nM
Kb (Tubulin (Homo sapiens) [13]): 2 ×10⁷ /M
Activity (NB-4 [33]): Active
Ratio IC50 [18]: 0.73
Activity (NB-4 [19]): Dose-dependent effect
Activity (HL-60 [21]): Active
Activity (NB-4 [34]): Active
Activity (HL-60 [35]): Active
solubility at 20 min, 15 µM [24]: 0.14 µM (≈ 0.0576 µg/mL)
IC50 (NIH3T3 [26]): 2780 nM
IC50 (A2780): 2050 nM
inhibition (Tubulin (Homo sapiens) [36]): Active

— ChEMBL document CHEMBL4382230, “Structure-activity relationships, biological evaluation and structural studies of novel pyrrolonaphthoxazepines as antitumor agents” (Eur J Med Chem, 2019)
